Compound activity deposited in PubChem by The Scripps Research Institute Molecular Screening Center.
V1R ag counter = counter-screen for oxytocin receptor agonists: human V1a receptor agonists; P37288; CHO-V1R cells, Fluo-8 calcium fluorescence, agonist mode; 0% DMSO, 100% 3 nM vasopressin; activation, % at 3 µM; 320,000 compounds, 0.25% hits; AID 2797;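 active = activation above the mean activation of all tested compounds plus 3 SD, per screening run, cut at about 20% in these data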;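 note: signal is peak over basal fluorescence ratio across a 100 second FLIPR read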
OXTR agonist = agonists of human oxytocin receptor; P30559; CHO-OTR cells, Fluo-8 calcium fluorescence; normalized: DMSO 0%, oxytocin 100%; activation, % at 3 µM; 320,000 compounds, 0.32% hits; AID 2435;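 active = activation above the mean of all tested compounds plus 3 SD, cutoff set per screening run, cut at about 20% in these data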;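 note: peak over basal fluorescence ratio from a 100 s FLIPR kinetic read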
Target sequence (P30559 whole entry, looked up): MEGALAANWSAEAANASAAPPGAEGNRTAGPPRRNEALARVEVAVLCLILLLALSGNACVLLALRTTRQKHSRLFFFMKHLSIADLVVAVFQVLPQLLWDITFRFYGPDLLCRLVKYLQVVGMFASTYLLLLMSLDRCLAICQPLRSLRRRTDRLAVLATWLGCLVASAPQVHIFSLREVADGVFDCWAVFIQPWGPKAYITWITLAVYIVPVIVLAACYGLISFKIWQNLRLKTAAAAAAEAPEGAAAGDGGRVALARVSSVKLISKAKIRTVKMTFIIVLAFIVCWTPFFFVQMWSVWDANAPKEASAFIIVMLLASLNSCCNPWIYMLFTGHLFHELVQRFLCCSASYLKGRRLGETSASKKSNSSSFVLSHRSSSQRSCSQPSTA
OXTR potentiate = human OXTR potentiation; 320,000 compounds, 0.061% hits; activation, % at 3 µM; CHO-OTR cells, Fluo-8 calcium fluorescence, potentiator mode; 0% = oxytocin EC15, 100% = EC100; AID 2445;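 active = activation above that plate's cutoff, the mean activation of tested compounds plus 3 SD, cut at about 6.6% in these data, passing the limit was not always enough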
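System: human OTR in CHO cells; Also added: sub-maximal oxytocin, roughly EC15; Timing: compound 6 min at room temperature before oxytocin, 100 s read; Technique: Fluo-8 intracellular calcium fluorescence, ex 470-495, em 515-575 nm; Controls: oxytocin EC15 low and EC100 high; Replication: singlicate.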
TRPML3 agonist = agonists of human TRPML3 channel | Q8TDD5 | HEK293 TRPML3-YFP, Fluo-8 calcium fluorescence; 100% = the carbachol control signal | activation, % at 3 µM | 220,000 compounds, 0.29% hits;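 active = activation above its plate's cutoff, the mean activation of the plate's test wells plus 3 SD, cut at about 12% in these data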
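Test system: HEK293 cells stably carrying human TRPML3-YFP; Doses: single dose, 3 µM final nominal compound, 0.3% DMSO final; Schedule: dye loading 1 h 37 °C then 30 min ambient, 125 s read; Technique: Fluo-8 calcium fluorescence; Benchmarks: high control carbachol 87 µM, low control DMSO.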
zfTRPN1 agonist = zebrafish TRPN1 (NompC) channel agonism; HEK293 zebrafish TRPN1-YFP, Fluo-8 calcium fluorescence; 100% = response to 87 µM carbachol; activation, % at 3 µM; 220,000 compounds, 0.18% hits; AID 1424;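 active = activation above its plate's cutoff, the mean activation of test wells on that plate plus 3 SD, cut at about 19% in these data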
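Material – zebrafish TRPN1-YFP in HEK293 cells · Doses – 3 µM single point · Schedule – dye 1 h 37 °C plus 30 min RT · Signal – Fluo-8 calcium fluorescence, excitation 470-495 nm, emission 515-575 nm · Read-out – % activation versus carbachol response · Control set – carbachol high, DMSO low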
OXTR ag confirm = human OXTR agonism, confirmation | 390 compounds, 20% hits | shares compounds with OXTR agonist | CHO-OTR cells, Fluo-8 calcium fluorescence, agonist | activation, % at 3 µM | AID 434963;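 active = mean activation above about 20% derived from the earlier single-dose screen, limit read from the data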;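 note: peak over minimum fluorescence ratio per well during a 100 second FLIPR read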
V1R ag counter 3x = V1R agonism in triplicate, counter-screen for OXTR agonists | shares compounds with OXTR agonist | CHO-V1R cells, Fluo-8 calcium fluorescence, agonist | activation, % at 3 µM | 390 compounds, 10% hits | AID 434991;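 active = mean activation over triplicate exceeds the hit threshold set in the earlier primary screen, cut at about 20% in these data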;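 note: peak over basal fluorescence ratio within a 100 second read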
Hits are given with their value; – = inactive; · = no result given. Shown are actives, neighbours in structure and some others; about 0.58% of the full set was active somewhere.

SMILES	V1R ag counter	OXTR agonist	OXTR potentiate	TRPML3 agonist	zfTRPN1 agonist	OXTR ag confirm	V1R ag counter 3x
O=C(CCc1[nH]c2ccccc2c1Sc1ccccc1)NCCO	–	–	–	–	–	·	·
CC1=NN2C(=N)/C(=C\c3cc(C)n(Cc4ccccc4)c3C)C(=O)N=C2S1	–	22	–	–	–	–	–
Cc1cccc(C)c1NC(=O)C1C2C=CC(C2)C1C(=O)NCc1ccccn1 (stereo not drawn)	–	–	–	–	–	·	·
O=C(Nc1cccc([N+](=O)[O-])c1)c1cc2ccccc2cc1O	–	25	–	17	27	–	–
COC(=O)C1=C(C)N(Cc2ccccc2)C(=NCc2ccccc2)N[C@H]1c1cccc(C(F)(F)F)c1	–	22	–	·	·	–	–
CC(=O)Nc1ccc(OCC(O)Cn2c3ccccc3c3ccccc32)c(C)c1 (stereo not drawn)	–	22	–	–	–	–	–
CCNC(=S)N(Cc1ccco1)Cc1cc2cc(OCC)ccc2[nH]c1=O	–	–	–	–	–	·	·
COc1ccc(S(=O)(=O)/N=C2/C=CC(=O)C(C)=C2C)cc1	–	–	–	–	–	·	·
CCc1ccccc1OC[C@@H](O)CN[C@H]1CCCc2ccccc21	–	22	–	·	·	–	–
COC(=O)C1=C(C)N(Cc2ccccc2)C(=NCc2cccc(Cl)c2)N[C@H]1c1cccc(F)c1	–	22	–	·	·	–	–
Cc1ccc(OCCNc2cc(N3CCN(CCO)CC3)ccc2[N+](=O)[O-])cc1C	–	23	–	–	–	–	–
CC(=O)Nc1ccc(NC(=O)c2cccc3ccccc23)cc1	–	–	–	·	·	·	·
COc1cccc(/C=N/Nc2snc(SC)c2C#N)c1O	–	21	–	–	–	20	–
Cc1nc2ccc(S(=O)(=O)NCC(=O)N3CCCC(C)C3)cc2s1 (stereo not drawn)	–	–	–	–	–	·	·
COC(=O)C1=C(C)N(Cc2ccccc2)C(=NCc2ccc(OC)cc2)N[C@H]1c1cccc(F)c1	–	24	–	·	·	–	–
OC(CNCC1CCCO1)Cn1c2ccc(Cl)cc2c2cc(Cl)ccc21 (stereo not drawn)	–	33	–	–	–	–	–
O=C(Nc1ccc(N2CCN(c3ccc(C(F)(F)F)cn3)CC2)nc1)c1cccs1	–	–	–	–	–	·	·
CCOc1ccc(Cl)cc1S(=O)(=O)N1CCCC1	–	–	–	–	–	·	·
COc1ccc(C2C(C(=O)c3cccs3)=C(O)C(=O)N2c2cccc(C)n2)cc1 (stereo not drawn)	–	–	–	–	–	·	·
CC1(C)CC(CC(=O)O)(c2ccccc2)CCO1 (stereo not drawn)	–	–	–	–	–	·	·
COC(=O)C1=C(C)N(Cc2ccccc2)C(=O)N[C@H]1c1cccc(C(F)(F)F)c1	–	–	–	·	·	·	·
Cc1cccc2sc(NC(=O)CCNS(=O)(=O)c3cccc4nonc34)nc12	–	20	–	–	–	–	–
CNCCOc1ccccc1OC(C)C	–	–	–	–	–	·	·
CCOC(=O)NC(NCc1cccc(C(F)(F)F)c1)(C(F)(F)F)C(F)(F)F	–	25	–	–	–	–	–
COc1cc(C(=O)NCc2cccnc2)ccc1OCC(=O)Nc1cccc(C(F)(F)F)c1	–	23	–	·	·	–	–
SMILES	V1R ag counter	OXTR agonist	OXTR potentiate	TRPML3 agonist	zfTRPN1 agonist	OXTR ag confirm	V1R ag counter 3x
O=S(=O)(c1ccc(N2CCC(c3ccc(Cl)cc3)=N2)cc1)N(CCO)CCO	–	–	–	–	–	·	·
CCOc1cc(CNCCO)cc(Br)c1OCc1ccc(Cl)cc1Cl	–	21	–	–	–	–	–
CN1CCN(C(=S)c2ccc(OCC(=O)Nc3cccc(C(F)(F)F)c3)cc2)CC1	–	20	–	–	–	–	–
O=C(NCCCN1CCCCCC1)C1CC(=O)N(CCc2ccccc2)C1 (stereo not drawn)	–	–	–	–	–	·	·
CC1C/C(=C/c2ccco2)C(=O)/C(=C/c2ccco2)C1 (stereo not drawn)	–	24	–	–	–	–	–
CCCNC(=S)N1CCC(NC(=O)C2CCCCC2)CC1	–	–	–	–	–	·	·
COc1ccc(C2SCCN2C(=S)Nc2cccc(Cl)c2)cc1 (stereo not drawn)	–	23	–	–	–	30	–
Cc1nc2c(c(=O)c3ccccc3n2C)c(=O)n1C1CCCCCC1	–	20	–	–	–	–	–
O=C(N1CCCCC1)N1CCN(S(=O)(=O)c2ccc(Cl)cc2)CC1	–	27	–	–	–	–	–
CCCc1ccc(Oc2c(-c3ccc(O)c(C)c3O)n[nH]c2C)cc1	–	20	–	–	–	22	–
Cc1nnc(SCC(=O)N(CC(C)C)C2CCS(=O)(=O)C2)s1 (stereo not drawn)	–	–	–	·	·	·	·
Nc1nc2ccccc2n1Cc1ccc(Cl)c(Cl)c1	–	25	–	·	·	–	–
COC(=O)c1cc2c(ccc3ccccc32)oc1=O	–	–	–	·	·	·	·
CN1CCN(C2Cc3ccccc3Sc3cc(C(F)(F)F)ccc32)CC1 (stereo not drawn)	–	24	–	·	·	–	–
O=C(O)c1cccc(NC(=O)c2cn(-c3ccccc3)nc2-c2cc3ccccc3o2)c1	–	20	–	–	–	–	–
O=c1c2ccccc2ncn1-c1ccc([N+](=O)[O-])cc1[N+](=O)[O-]	–	21	–	·	·	–	–
COc1ccc(C(=O)O)cc1S(=O)(=O)N(C)CCc1cccnc1	–	–	–	–	–	·	·
CN(CCCC(=O)N1CCCC(C(N)=O)C1)S(=O)(=O)c1ccc(F)cc1 (stereo not drawn)	–	–	–	·	·	·	·
CCN(CC)c1ccc2cc(-c3nc4ccccc4n3C)c(=O)oc2c1	–	–	–	–	–	·	·
Cc1cc(C)nc(/N=C(\N)Nc2ccc(CC(=O)OC(C)C)cc2)n1	–	26	–	·	·	–	–
CC(c1ccccc1)N1CCC(CNC(=S)Nc2cccc(Cl)c2)C1 (stereo not drawn)	–	22	–	–	–	–	–
O=C(Oc1ccc(-c2cn3c(n2)SCC3)cc1)c1ccccc1	–	27	–	–	–	–	–
COC(=O)C1=C(C)N(Cc2ccccc2)C(=NCc2cc(OC)c(OC)c(OC)c2)N[C@H]1c1cccc(F)c1	–	21	–	·	·	–	–
CC(=O)Nc1ccc(S(=O)(=O)Oc2ccc(N3C(=O)C4CCCCC4C3=O)cc2)cc1 (stereo not drawn)	–	24	–	–	–	–	–
Cc1c(Cl)cccc1NC(=S)NNc1ncc(C(F)(F)F)cc1Cl	–	29	–	–	–	–	–
O=C1C(Cl)=C(NC2CCCCC2)C(=O)N1Cc1ccccc1	–	–	–	–	–	·	·
